A short description of data set [1]: Octanol-water partition coefficient, log P of the compound. Type of data set: physicochemical.
A short description of data set [2]: Cytotoxicity against human L02 cells assessed as inhibitory rate at 80 uM after 24 hrs by MTT assay. The format is cell-based. Conditions: read-out: INH. A digest of the protocol:
(§1)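 Human normal liver L02 cells and human embryonic kidney 293 cells treated with compound at 80 μM for 24 h. Viability of untreated cells taken as 100%; inhibitory rate reported as mean ± SD of three independent experiments.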
(In general: Tetrazolium assays rely on reduction of a dye to a coloured formazan, in cell work by metabolically active cells.)

A further data set concerns PC-12. Put plainly: Inhibition of corticosterone-induced rat PC12 cells lesions assessed as protection rate at 1.25 uM after 24 hrs by MTT assay. Type of data set: functional. Further details: scale not given: the % may be the effect or the level left. In a few lines: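 Rat PC12 cells injured with corticosterone and co-treated with compound at 1.25 μM, absorbance read 24 h after treatment. Protection rate = (A_d − A_c)/A_c × 100%, where A_c is the mean absorbance of corticosterone-only controls and A_d that of corticosterone plus compound. Six independent experiments, ± SD.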

The nature of data set [3]: Cytotoxicity against human HEK293 cells assessed as inhibitory rate at 80 uM after 24 hrs by MTT assay. Type of data set: cell-based. Conditions: read-out: INH. A digest of the protocol:
as §1

Another data set has as its system Mus musculus. Put plainly: Antidepressant activity in C57 mouse assessed as decrease in immobility time at 32 mg/kg, ip on days 2 to 15 by forced swimming test. Type of data set: functional, organism-based. Also noted: dose 32 mg/kg.

Activity calls are given as the source filed them. The rule behind the calls is not given here.

A word on the logP: it is a log measure of how a compound divides between an organic and an aqueous phase.

In turn, `COc1ccc2cccc(CCNC(=O)N3CCCCC3)c2c1` registered a logP in data set [1] of 2.81. In addition, the figures for the cytotoxicity at 24 h, 80 µM in data set [2] and in data set [3] were 22.6% and 16.6%, respectively. Besides, the Activity in the data set on PC-12 is recorded as -11.5%.
The like results for `COc1ccc2cccc(CCNC(=O)N3CCN(C)CC3)c2c1` were, in that order, 1.88, 20.1%, 46.6% and 13.6%.
Regarding `CCN1CCN(C(=O)NCCc2cccc3ccc(OC)cc23)CC1`, the logP in data set [1] stood at 1.35. The cytotoxicity at 24 h, 80 µM in data set [2] stood at 3.1%; in data set [3], 3.9%. Further, in the data set on PC-12, the Activity is recorded as -7.7%.
The like results for `COc1ccc2cccc(CCNC(=O)N3CCN(C(=O)OC(C)(C)C)CC3)c2c1` were, in that order, 1.06, 3%, 13.3% and 6.3%.
The matching figures for `COc1ccc2cccc(CCNC(=O)N(C)CCO)c2c1`: 1.12, 5.5%, 7.1% and -19.5%.
In the case of `COc1ccc2cccc(CCN3C(=O)C(C)=C(C)C3=O)c2c1`, the logP in data set [1] amounted to 1.53. Besides, the cytotoxicity at 24 h, 80 µM in data set [2] came out at 13.8%; in data set [3] it was 9.6%. Besides, the Activity in the data set on PC-12 came out at 34.2%. The result in the data set with Mus musculus was Active.
Molecule `COc1ccc2cccc(CCNC(=O)/C(Cl)=C(\Cl)C(=O)O)c2c1` registered a log partition coefficient (logP) in data set [1] of 1.18. Moreover, the cytotoxicity at 24 h, 80 µM in data set [2] was found to be 3.8%; in data set [3], 18.6%. Further, in the data set on PC-12, the Activity is given as -8.4%.
The matching figures for `COc1ccc2cccc(CCN3C(=O)CC(C)(C)CC3=O)c2c1`: 2.78, 10.4%, 41.9% and -50.3%.
Regarding `COc1ccc2cccc(CCN3C(=O)CCC3=O)c2c1`, the lipophilicity (logP) in data set [1] is 1.87. Moreover, the cytotoxicity at 24 h, 80 µM in data set [2] amounted to 8.5%; in data set [3], 8.1%. Besides, the Activity in the data set with PC-12 was -16.8%.
On to `COc1ccc2cccc(CCN3C(=O)c4ccc(Br)cc4C3=O)c2c1`, for which the logP in data set [1] is 2.57. Further, the cytotoxicity at 24 h, 80 µM in data set [2] came out at 9.1%; in data set [3], 11.5%. Further, the Activity with PC-12 was -10.5%.
The molecule `COc1ccc2cccc(CCNC(=O)CC(C)(C)CC(=O)O)c2c1` gave a logP in data set [1] of 1.75. Moreover, the cytotoxicity at 24 h, 80 µM in data set [2] came out at 5.7%; in data set [3], 34.1%. Also, the Activity with PC-12 was found to be 6.3%.
`COc1ccc2cccc(CCNC(=O)CCC(=O)O)c2c1`: the logP in data set [1] amounted to 1.35. The cytotoxicity at 24 h, 80 µM amounted to 3.1% in data set [2] and 13.9% in data set [3]. The Activity with PC-12 worked out at 11%.
`COc1ccc2cccc(CCNC(=O)/C=C/C(=O)O)c2c1` yielded a logP in data set [1] of 1.54. For the same molecule, the cytotoxicity at 24 h, 80 µM in data set [2] is 3.4%; in data set [3], 33%. For the same molecule, the Activity in the data set with PC-12 is listed as 23.2%. In addition, the outcome with Mus musculus was inactive.
The molecule `COc1ccc2cccc(CCNC(=O)N3CCC3)c2c1` came in with a log partition coefficient (logP) in data set [1] of 1.56. The cytotoxicity at 24 h, 80 µM in data set [2] came to 18.4%; in data set [3], 28.4%. For the same molecule, the Activity with PC-12 is listed as 15.7%.
Consider `COc1ccc2cccc(CCNC(=O)/C(C)=C(\C)C(=O)O)c2c1`, for which the logP in data set [1] was 2.01. Besides, the cytotoxicity at 24 h, 80 µM came out at 5.8% in data set [2] and 13.2% in data set [3]. In the data set with PC-12, the Activity came to 2.8%.
Consider `COc1ccc2cccc(CCNC(=O)N3CCC(c4ccccc4)CC3)c2c1`, for which the log partition coefficient (logP) in data set [1] is 2.05. Further, the cytotoxicity at 24 h, 80 µM was found to be 8.6% in data set [2] and 16.5% in data set [3]. In addition, the Activity in the data set with PC-12 was 2.5%.
Molecule `COc1ccc2cccc(CCNC(C)=O)c2c1` [AGOMELATINE] gave a logP in data set [1] of 1.62. Besides, the cytotoxicity at 24 h, 80 µM in data set [2] turned out to be 20.2%; in data set [3], 26.6%. Further, the Activity with PC-12 was 26.2%.
Turning to `CNCCC(Oc1ccc(C(F)(F)F)cc1)c1ccccc1` (stereo not drawn) [FLUOXETINE], the Activity in the data set with PC-12 turned out to be 19.7%.
With `COc1ccc2cccc(CCNC(=O)CC3(CC(=O)O)CCCC3)c2c1`, the logP in data set [1] was -1.17. Besides, the cytotoxicity at 24 h, 80 µM in data set [2] was 4.1%; in data set [3], 13.4%. The Activity with PC-12 is listed as -17.5%.
The matching figures for `COc1ccc2cccc(CCN3C(=O)C(Cl)=C(Cl)C3=O)c2c1`: 1.99, 3.4%, 17.2% and -12.8%.
In data set [1], `COc1ccc2cccc(CCNC(=O)N3CCCC3)c2c1` showed a logP of -0.52. For the same molecule, the cytotoxicity at 24 h, 80 µM in data set [2] turned out to be 19.3%; in data set [3], 28.4%. Besides, the Activity with PC-12 is given as 9.8%.
